Active and inactive are the calls of the source. The rule behind the calls is not given here.
What was measured:
[1] = molecular target: T1, Ras guanyl-releasing protein 3 (Homo sapiens, UniProt Q8IV61); experiment: Binding affinity to RasGRP3
T1 sequence (Q8IV61 whole entry): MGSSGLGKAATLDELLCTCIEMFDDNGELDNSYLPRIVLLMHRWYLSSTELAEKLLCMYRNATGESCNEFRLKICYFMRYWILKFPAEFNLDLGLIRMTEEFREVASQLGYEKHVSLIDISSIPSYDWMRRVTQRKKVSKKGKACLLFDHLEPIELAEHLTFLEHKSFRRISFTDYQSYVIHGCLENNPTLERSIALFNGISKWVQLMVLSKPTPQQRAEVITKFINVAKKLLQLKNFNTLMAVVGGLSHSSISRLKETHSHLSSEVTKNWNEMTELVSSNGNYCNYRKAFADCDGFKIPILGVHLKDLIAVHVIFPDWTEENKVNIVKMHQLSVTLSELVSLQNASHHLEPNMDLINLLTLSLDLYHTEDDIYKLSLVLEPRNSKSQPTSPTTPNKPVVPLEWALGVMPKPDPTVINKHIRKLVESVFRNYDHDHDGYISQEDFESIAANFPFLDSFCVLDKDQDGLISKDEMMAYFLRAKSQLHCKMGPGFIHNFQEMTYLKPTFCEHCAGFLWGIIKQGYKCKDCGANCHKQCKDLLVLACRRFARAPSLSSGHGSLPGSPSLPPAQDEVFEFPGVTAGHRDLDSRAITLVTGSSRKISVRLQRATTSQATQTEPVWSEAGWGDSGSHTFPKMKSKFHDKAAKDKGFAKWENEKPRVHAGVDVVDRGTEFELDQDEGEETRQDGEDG

[2] = molecular target: Protein kinase C alpha type (Mus musculus, UniProt P20444); experiment: Displacement of [3H]PDBu form mouse PKCalpha by scintillation counting
Summary of the method: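 Partially purified mouse PKCα; competition with [³H]PDBU. ID50 obtained by fitting a sigmoidal competition curve and converted to Ki = ID50/(1+L/Kd). Pure compounds tested at 6–7 concentrations; crude library compounds at a single 1 μM concentration. Triplicates per concentration, at least three experiments; mean ± SEM.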

NK92 = experiment: Induction of IFN-gamma production in human NK92 cells at 1 ug/mL after 6 hrs by ELISA; type: functional, cell-based
Summary of the method: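 NK92 cells (10⁶ cells/mL) in RPMI with 10% FCS, glutamine and Pen/Strep at 37 °C for 6 h with derivative (1 μg/mL) alone or with IL12 (100 u/10⁶ cells), in duplicate wells. IFN-γ in supernatants by ELISA.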

[3] = molecular target: Transcription factor Jun (Mus musculus) (UniProt P05627); experiment: Activation of AP1 expressed in BALB/c mouse JB6 cells coexpressing luciferase reportet gene at 100 ng/mL after 18 hrs relative to 12-O-tetradecanoylphorbol-13-O-acetate; type: cell-based
Transcription factor Jun (Mus musculus), sequence (P05627 whole entry): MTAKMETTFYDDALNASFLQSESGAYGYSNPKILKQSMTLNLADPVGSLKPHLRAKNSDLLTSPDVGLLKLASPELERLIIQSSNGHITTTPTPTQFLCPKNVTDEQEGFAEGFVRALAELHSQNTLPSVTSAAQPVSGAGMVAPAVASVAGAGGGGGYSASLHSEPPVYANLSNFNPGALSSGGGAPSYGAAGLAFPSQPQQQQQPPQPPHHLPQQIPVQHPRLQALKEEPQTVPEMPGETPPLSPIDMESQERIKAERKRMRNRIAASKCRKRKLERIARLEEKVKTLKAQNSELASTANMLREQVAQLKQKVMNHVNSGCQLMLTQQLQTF
Summary of the method: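 JB6 P+ cells seeded at 10⁴, transfected with 4x AP-1 luciferase reporter (0.2 μg DNA) using a 3:1 lipid reagent ratio; on day 3 treated with DMSO, TPA (10 ng/mL) or DAG-lactone (100 ng/mL); luciferase read 18 h later. Values normalized to TPA-induced activity; average of 6 independent assays.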

[4] = Selectivity ratio of Ki for mouse PKCalpha to Ki for RasGRP3
MCF-10A = experiment: Induction of human MCF10A cell motility at 10 uM after 20 hrs by photomicroscopy relative to diacylglycerol-lactone; type: functional, cell-based
Summary of the method: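 MCF-10A cells seeded in a small circular area through a 10-hole manifold; at manifold removal, compound added to a final 10 μM (vehicle 1% v/v DMSO), 37 °C, 5% CO₂. Radial spread imaged over 20 h; radius in microns expressed as a ratio to the radius from the DAG-lactone positive control. Triplicate measurements.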

CHO [5] = experiment: Translocation of GFP-tagged PKCbeta from cytosol to membrane compartment of CHO cells; type: functional, cell-based
Summary of the method: (§1)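 GFP-tagged PKC isoforms overexpressed in CHO cells; live-cell localization followed by confocal microscopy before and after ligand (300 nM). Representative of 2 (PKCβ, ε) or 3 (PKCα, δ) independent experiments.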

CHO [6] = experiment: Translocation of GFP-tagged PKCepsilon from cytosol to membrane compartment of CHO cells by confocal microscopy
CHO [7] = experiment: Translocation of GFP-tagged PKCalpha from cytosol to membrane compartment of CHO cells by confocal microscopy
CHO [8] = experiment: Translocation of GFP-tagged mouse PKCdelta from cytosol to membrane compartment of CHO cells by confocal microscopy; type: functional, cell-based; details: Cricetulus griseus; summary of the method: as §1
LNCaP [9] = experiment: Induction of apoptosis in human LnCAP cells pretreated at 10 uM for 16 hrs followed by 20 Gy radiation assessed after 24 hrs post radiation by fluorescence microscopy; type: functional, cell-based
Summary of the method: (§2)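 LNCaP cells in RPMI-1640 with 0.2% human albumin replacing FCS from 24 h before the experiment; pretreated 16 h with compound (10 or 20 μM), then 20 Gy irradiation. Fixed 24 h post radiation, stained with bis-benzimide and scored by fluorescence microscopy; cells with ≥3 apoptotic bodies counted apoptotic. Average of two experiments ± SD.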

LNCaP [10] = experiment: Induction of apoptosis in human LnCAP cells pretreated at 20 uM for 16 hrs followed by 20 Gy radiation assessed after 24 hrs post radiation by fluorescence microscopy; type: functional, cell-based; summary of the method: as §2
LNCaP [11] = experiment: Antitumor activity against human LnCAP cells transplanted in Swiss nude mouse assessed as inhibition of tumor growth at 12 mg/kg, ip administered daily 16 hrs prior to 10 Gy radiation during first week followed by 2 injections at 48 hrs intervals during second week assessed after 8 weeks by radioimmunoassay; type: functional, organism-based; design: dose 12 mg/kg
Summary of the method: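 Male Swiss nude mice (8–10 weeks) implanted orthotopically in prostate with 3.0×10⁶ LNCaP cells; used when serum PSA was 5.0–15.0 ng/mL. Drug 12 mg/kg i.p. in DMSO, 16 h before each 1 Gy local pelvic fraction (daily, Mon–Fri, total 10 Gy) in week 1, then two injections 48 h apart in week 2. Serum PSA by radioimmunoassay through week 8; mean per group.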

LNCaP [12] = experiment: Antitumor activity against human LnCAP cells transplanted in Swiss nude mouse assessed as reduction in ataxia telengiectasia mutated gene level at 12 mg/kg, ip administered as 2 injections at 24 hrs intervals assessed after 8 weeks by radioimmunoassay; type: functional, organism-based; design: dose 12 mg/kg; details: in the assay text read “48 hrs after first injection” for “after 8 weeks”
Summary of the method: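 Orthotopic LNCaP prostate tumors (~100 mm³) in Swiss nude mice; 12 mg/kg i.p., two injections 24 h apart, prostate resected 48 h after first injection. ATM measured in tumor extracts relative to vehicle control.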

| SMILES | Ki [1] | Ki [2] | other results |
| --- | --- | --- | --- |
| CCCCC(CC)C(=O)OCC1(CO)C/C(=C\c2ccc(Cl)c(F)c2)C(=O)O1 (racemic; form 2) | – | – | Activity (NK92): Active; Activity [3]: Active |
| O=C1OC(CO)(COC(=O)c2ccc([N+](=O)[O-])cc2)C/C1=C\c1ccc([N+](=O)[O-])cc1 (racemic; form 2) [listing 1 of 2 here] | 2.22 nM | 127 nM | – |
| CN(C)c1cccc(C(=O)OCC2(CO)C/C(=C\c3cccc([N+](=O)[O-])c3)C(=O)O2)c1 (racemic) | 5.3 nM | 63 nM | – |
| O=C1OC(CO)(COC(=O)c2ccc([N+](=O)[O-])cc2)C/C1=C\c1ccc([N+](=O)[O-])cc1 (racemic; form 2) [listing 2 of 2 here] | – | – | Ratio Ki [4]: 57 |
| CN(C)c1cccc(C(=O)OCC2(CO)C/C(=C\c3ccccc3[N+](=O)[O-])C(=O)O2)c1 (racemic) | 16.4 nM | 116 nM | – |
| CCC(C(=O)OCC1(CO)C/C(=C\c2ccc(-c3ccc(C(F)(F)F)cc3)cc2)C(=O)O1)c1ccccc1 (racemic; form 2) | – | – | Activity (MCF-10A): Active |
| CCCCC(CC)C(=O)OCC1(CO)C/C(=C\c2ccc(F)c(Br)c2)C(=O)O1 (racemic; form 2) | – | – | Activity (CHO [5]): Active; Activity (CHO [6]): Active; Activity (CHO [7]): Active; Activity (CHO [8]): Active; Activity (MCF-10A): Active |
| CN(C)c1ccc(C(=O)OCC2(CO)C/C(=C\c3ccccc3[N+](=O)[O-])C(=O)O2)cc1 (racemic) | 14.4 nM | 54.5 nM | – |
| CN(C)c1ccccc1C(=O)OCC1(CO)C/C(=C\c2ccccc2[N+](=O)[O-])C(=O)O1 (racemic) | 9.4 nM | 134 nM | – |
| CN(C)c1ccc(C(=O)OCC2(CO)C/C(=C\c3cccc([N+](=O)[O-])c3)C(=O)O2)cc1 (racemic) | 8 nM | 72.4 nM | – |
| CCCCC(CC)C(=O)OCC1(CO)C/C(=C\c2ccc(Cl)cc2)C(=O)O1 (racemic; form 2) | – | – | Activity (NK92): Active; Activity [3]: Active |
| CCCC(CCC)C(=O)OCC1(CO)C/C(=C\c2ccc(F)cc2)C(=O)O1 (racemic; form 1) | – | – | Activity (LNCaP [9]): Active; Activity (LNCaP [10]): Active; Activity [3]: Active |
| CCCC(CCC)C(=O)OCC1(CO)C/C(=C\c2ccc(C(F)(F)F)cc2)C(=O)O1 (racemic; form 1) | – | – | Activity (LNCaP [11]): Active; Activity (NK92): Active; Activity (LNCaP [9]): Active; Activity (LNCaP [10]): Active; Activity (LNCaP [12]): Active; Activity [3]: Active |

Second part, led by results:

| Ki [1] | Ki [2] | SMILES | other results |
| --- | --- | --- | --- |
| 4.68 nM | 102 nM | CN(C)c1ccc(/C=C2\CC(CO)(COC(=O)c3ccc(N(C)C)cc3)OC2=O)cc1 (racemic; form 1) | – |
| 3.9 nM | 44 nM | CN(C)c1ccccc1C(=O)OCC1(CO)C/C(=C\c2cccc([N+](=O)[O-])c2)C(=O)O1 (racemic) | – |
| 1.8 nM | 38.5 nM | CN(C)c1ccccc1C(=O)OCC1(CO)C/C(=C\c2ccc([N+](=O)[O-])cc2)C(=O)O1 (racemic) | – |
| 2.3 nM | 31.8 nM | CN(C)c1cccc(C(=O)OCC2(CO)C/C(=C\c3ccc([N+](=O)[O-])cc3)C(=O)O2)c1 (racemic) | – |
| 3.8 nM | 127 nM | CN(C)c1ccc(C(=O)OCC2(CO)C/C(=C\c3ccc([N+](=O)[O-])cc3)C(=O)O2)cc1 (racemic; form 1) | – |
| – | 10.1 nM | CCCCC(CC)C(=O)OCC1(CO)C/C(=C/c2ccc(Cl)c(F)c2)C(=O)O1 (racemic) | Activity (NK92): Active; Activity [3]: Active |
